Experimental data as given in ChEMBL document CHEMBL1146459, “Production of biologically active taxoids by a callus culture of Taxus cuspidata” (2004).

What was measured:
[1] = Growth inhibition of human HBC4 cells after 48 hrs by SRB assay; format: functional; conditions: HBC4, 48 h
KM12 = test: Growth inhibition of human KM12 cells after 48 hrs by SRB assay; format: functional; conditions: KM12, 48 h
LOX IMVI = test: Growth inhibition of human LOXIMVI cells after 48 hrs by SRB assay; format: functional
DMS-114 = test: Growth inhibition of human DMS114 cells after 48 hrs by SRB assay; format: functional; conditions: DMS-114, 48 h
OVCAR-5 = test: Growth inhibition of human OVCAR5 cells after 48 hrs by SRB assay; format: functional; conditions: OVCAR-5, 48 h
MKN-74 = test: Growth inhibition of human MKN74 cells after 48 hrs by SRB assay; format: functional; conditions: MKN-74, 48 h
[2] = Reversal of multidrug resistance in human 2780AD cells assessed as [3H]vincristine accumulation at 0.1 ug/mL after 2 hrs relative to verapamil; format: functional, A2780 ADR
SF-268 = test: Growth inhibition of human SF268 cells after 48 hrs by SRB assay; format: functional; conditions: SF-268, 48 h
MDA-MB-231 = test: Growth inhibition of human MDA-MB-231 cells after 48 hrs by SRB assay; format: functional; conditions: MDA-MB-231, 48 h
HCC 2998 = test: Growth inhibition of human HCC2998 cells after 48 hrs by SRB assay; format: functional; conditions: HCC 2998, 48 h
OVCAR-4 = test: Growth inhibition of human OVCAR4 cells after 48 hrs by SRB assay; format: functional; conditions: OVCAR-4, 48 h
St-4 = test: Growth inhibition of human St-4 cells after 48 hrs by SRB assay; format: functional; conditions: St-4, 48 h
[3] = Reversal of multidrug resistance in human 2780AD cells assessed as [3H]vincristine accumulation at 1 ug/mL after 2 hrs relative to control; format: functional, A2780 ADR
In short: (§1)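 Multidrug-resistant human ovarian cancer 2780AD cells were exposed to taxoids at 0.1, 1 or 10 µg/mL. Radiolabelled vincristine accumulated in the cells was measured as dpm/well, using means of triplicate determinations. Results are expressed as % of vincristine accumulated relative to the control experiment. They were also scored on a seven-level index according to the range of relative accumulation.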

[4] = Reversal of multidrug resistance in human 2780AD cells assessed as [3H]vincristine accumulation at 10 ug/mL after 2 hrs relative to control; format: functional, A2780 ADR; in short: as §1
NCI-H23 = test: Growth inhibition of human NCI-H23 cells after 48 hrs by SRB assay; format: functional; conditions: NCI-H23, 48 h
MCF7 = test: Growth inhibition of human MCF7 cells after 48 hrs by SRB assay; format: functional; conditions: MCF7, 48 h
PC-3 = test: Growth inhibition of human PC3 cells after 48 hrs by SRB assay; format: functional; conditions: PC-3, 48 h
HT-29 = test: Growth inhibition of human HT-29 cells after 48 hrs by SRB assay; format: functional; conditions: HT-29, 48 h
DU-145 = test: Growth inhibition of human DU145 cells after 48 hrs by SRB assay; format: functional; conditions: DU-145, 48 h
[5] = Growth inhibition of human RXF631L cells after 48 hrs by SRB assay; format: functional; conditions: RXF 631, 48 h
[6] = Reversal of multidrug resistance in human 2780AD cells assessed as [3H]vincristine accumulation at 0.1 ug/mL after 2 hrs relative to control; format: functional, A2780 ADR; in short: as §1
ACHN = test: Growth inhibition of human ACHN cells after 48 hrs by SRB assay; format: functional
[7] = read-out: LC50 (the source's name)
[8] = read-out: pLC50 (the source's name) (converted)

C=C1[C@@H](OC(C)=O)CC[C@]2(C)[C@@H]1C[C@@H]1C[C@H](OC(C)=O)C(C)=C([C@@H](O)[C@@H]2OC(=O)/C=C/c2ccccc2)C1(C)C
CC50 [1, 7]: 100 µM
TGI ([1]; read-out: TGI): 100 µM
GI50 ([1]; read-out: pGI50 (converted)): > 100 µM
CC50 [1, 8]: 100 µM
TGI ([1]; read-out: pTGI (converted)): 100 µM
GI50 (KM12; read-out: GI50): 6.4 µM
CC50 (KM12; [7]): > 100 µM
TGI (KM12; read-out: TGI): 100 µM
GI50 (KM12; read-out: pGI50 (converted)): 6.46 µM
CC50 (KM12; read-out: pLC50 (converted)): > 100 µM
TGI (KM12; read-out: pTGI (converted)): 100 µM
GI50 (LOX IMVI; read-out: GI50): 38 µM
CC50 (LOX IMVI; [7]): 100 µM
TGI (LOX IMVI; read-out: TGI): 100 µM
GI50 (LOX IMVI; read-out: pGI50 (converted)): 38 µM
CC50 (LOX IMVI; [8]): 100 µM
TGI (LOX IMVI; read-out: pTGI (converted)): 100 µM
GI50 (DMS-114; read-out: GI50): 7.8 µM
CC50 (DMS-114; [7]): 100 µM
TGI (DMS-114; read-out: TGI): 100 µM
GI50 (DMS-114; read-out: pGI50 (converted)): 7.76 µM
CC50 (DMS-114; [8]): 100 µM
TGI (DMS-114; read-out: pTGI (converted)): 100 µM
GI50 (OVCAR-5; read-out: GI50): 32 µM
TGI (OVCAR-5; read-out: TGI): 100 µM
GI50 (OVCAR-5; read-out: pGI50 (converted)): 32.4 µM
TGI (OVCAR-5; read-out: pTGI (converted)): 100 µM
GI50 (MKN-74; read-out: GI50): 9.5 µM
CC50 (MKN-74; [7]): 100 µM
TGI (MKN-74; read-out: TGI): 100 µM
GI50 (MKN-74; read-out: pGI50 (converted)): 9.55 µM
CC50 (MKN-74; [8]): 100 µM
TGI (MKN-74; read-out: pTGI (converted)): 100 µM
Activity [2]: 139%
GI50 (SF-268; read-out: GI50): 43 µM
CC50 (SF-268; [7]): 100 µM
TGI (SF-268; read-out: TGI): 100 µM
GI50 (SF-268; read-out: pGI50 (converted)): 10.7 µM
CC50 (SF-268; [8]): 100 µM
TGI (SF-268; read-out: pTGI (converted)): 100 µM
GI50 (MDA-MB-231; read-out: GI50): 16 µM
TGI (MDA-MB-231; read-out: TGI): 100 µM
GI50 (MDA-MB-231; read-out: pGI50 (converted)): 16.2 µM
TGI (MDA-MB-231; read-out: pTGI (converted)): 100 µM
GI50 (HCC 2998; read-out: GI50): 26 µM
CC50 (HCC 2998; [7]): 100 µM
TGI (HCC 2998; read-out: TGI): 100 µM
GI50 (HCC 2998; read-out: pGI50 (converted)): 26.3 µM
CC50 (HCC 2998; [8]): 100 µM
TGI (HCC 2998; read-out: pTGI (converted)): 100 µM
GI50 (OVCAR-4; read-out: GI50): 22 µM
CC50 (OVCAR-4; [7]): 100 µM
TGI (OVCAR-4; read-out: TGI): 100 µM
GI50 (OVCAR-4; read-out: pGI50 (converted)): 22.4 µM
CC50 (OVCAR-4; [8]): 100 µM
TGI (OVCAR-4; read-out: pTGI (converted)): 100 µM
GI50 (St-4; read-out: GI50): 24 µM
CC50 (St-4; [7]): 100 µM
TGI (St-4; read-out: TGI): 100 µM
GI50 (St-4; read-out: pGI50 (converted)): 24 µM
CC50 (St-4; [8]): 100 µM
TGI (St-4; read-out: pTGI (converted)): 100 µM
Activity [3]: 399%
Activity [4]: 648%
GI50 (NCI-H23; read-out: GI50): > 100 µM
CC50 (NCI-H23; [7]): 100 µM
TGI (NCI-H23; read-out: TGI): 100 µM
GI50 (NCI-H23; read-out: pGI50 (converted)): > 100 µM
CC50 (NCI-H23; [8]): 100 µM
TGI (NCI-H23; read-out: pTGI (converted)): 100 µM
GI50 (MCF7; read-out: GI50): 9.3 µM
CC50 (MCF7; [7]): > 100 µM
TGI (MCF7; read-out: TGI): 100 µM
GI50 (MCF7; read-out: pGI50 (converted)): 9.33 µM
CC50 (MCF7; read-out: pLC50 (converted)): > 100 µM
TGI (MCF7; read-out: pTGI (converted)): 100 µM
GI50 (PC-3; read-out: GI50): 5.2 µM
TGI (PC-3; read-out: TGI): 100 µM
GI50 (PC-3; read-out: pGI50 (converted)): 5.25 µM
TGI (PC-3; read-out: pTGI (converted)): 100 µM
GI50 (HT-29; read-out: GI50): 43 µM
CC50 (HT-29; [7]): > 100 µM
TGI (HT-29; read-out: TGI): 100 µM
GI50 (HT-29; read-out: pGI50 (converted)): 41.7 µM
CC50 (HT-29; read-out: pLC50 (converted)): > 100 µM
TGI (HT-29; read-out: pTGI (converted)): 100 µM
GI50 (DU-145; read-out: GI50): > 100 µM
CC50 (DU-145; [7]): 100 µM
TGI (DU-145; read-out: TGI): 100 µM
GI50 (DU-145; read-out: pGI50 (converted)): > 100 µM
CC50 (DU-145; [8]): 100 µM
TGI (DU-145; read-out: pTGI (converted)): 100 µM
GI50 ([5]; read-out: GI50): > 100 µM
CC50 [5, 7]: 100 µM
TGI ([5]; read-out: TGI): 100 µM
GI50 ([5]; read-out: pGI50 (converted)): > 100 µM
CC50 [5, 8]: 100 µM
TGI ([5]; read-out: pTGI (converted)): 100 µM
Activity [6]: 162%
GI50 (ACHN; read-out: GI50): 87 µM
CC50 (ACHN; [7]): 100 µM
TGI (ACHN; read-out: TGI): 100 µM
GI50 (ACHN; read-out: pGI50 (converted)): 89.1 µM
CC50 (ACHN; [8]): 100 µM
TGI (ACHN; read-out: pTGI (converted)): 100 µM
